Reference: ChEMBL document CHEMBL1221214, “Cytosporone B is an agonist for nuclear orphan receptor Nur77” (Nat Chem Biol, 2008)
Values after ≈ are worked out from the molar mass of the structure shown. Active and inactive are the calls of the source. The calls are words filed in the database; no cut-off is given here.

Assays:
[1] = target: Nuclear receptor subfamily 4 group A member 1 (Mus musculus) (UniProt P12813); assay: Agonist activity at Nur77 in wild-type mouse C57BL/6 assessed as phosphofructokinase mRNA at 50 mg/kg, ip within 30 to 300 mins by real-time PCR analysis; assay type: functional, organism-based; design: dose 50 mg/kg
Chain of Nuclear receptor subfamily 4 group A member 1 (Mus musculus) (P12813 whole entry, the tested form may be a part): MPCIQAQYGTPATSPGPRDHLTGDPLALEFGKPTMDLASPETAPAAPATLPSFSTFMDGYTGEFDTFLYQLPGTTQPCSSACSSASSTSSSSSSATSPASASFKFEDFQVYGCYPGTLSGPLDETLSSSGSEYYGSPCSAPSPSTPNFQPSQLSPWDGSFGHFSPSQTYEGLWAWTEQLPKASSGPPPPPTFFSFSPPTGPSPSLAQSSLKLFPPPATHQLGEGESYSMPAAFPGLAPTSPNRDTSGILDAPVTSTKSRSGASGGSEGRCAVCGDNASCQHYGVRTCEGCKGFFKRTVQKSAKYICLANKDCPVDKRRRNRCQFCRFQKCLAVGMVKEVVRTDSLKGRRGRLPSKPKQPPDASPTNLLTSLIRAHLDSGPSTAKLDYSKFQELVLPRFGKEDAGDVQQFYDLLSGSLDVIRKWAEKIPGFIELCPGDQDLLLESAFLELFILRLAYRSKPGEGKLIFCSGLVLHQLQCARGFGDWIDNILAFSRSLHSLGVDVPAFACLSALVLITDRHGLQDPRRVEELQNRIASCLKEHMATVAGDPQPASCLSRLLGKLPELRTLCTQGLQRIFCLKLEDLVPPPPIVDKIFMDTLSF

[2] = target: Nuclear receptor subfamily 4 group A member 1 (Mus musculus) (UniProt P12813); assay: Agonist activity at Nur77 in Nr4A1 deficient mouse assessed as transcriptional activation of luciferase reporter gene relative to control; assay type: functional
[3] = target: T1, Nuclear receptor subfamily 4immunitygroup A member 1 (Homo sapiens, UniProt P22736); assay: Agonist activity at nuclear orphan receptor Nur77 expressed in human BGC823 cells co-transfected with pLuc-500 containing Nr4a1 promoter assessed as transcriptional activity; assay type: functional, cell-based; conditions: BGC-823
T1 sequence (P22736 whole entry, the tested form may be a part): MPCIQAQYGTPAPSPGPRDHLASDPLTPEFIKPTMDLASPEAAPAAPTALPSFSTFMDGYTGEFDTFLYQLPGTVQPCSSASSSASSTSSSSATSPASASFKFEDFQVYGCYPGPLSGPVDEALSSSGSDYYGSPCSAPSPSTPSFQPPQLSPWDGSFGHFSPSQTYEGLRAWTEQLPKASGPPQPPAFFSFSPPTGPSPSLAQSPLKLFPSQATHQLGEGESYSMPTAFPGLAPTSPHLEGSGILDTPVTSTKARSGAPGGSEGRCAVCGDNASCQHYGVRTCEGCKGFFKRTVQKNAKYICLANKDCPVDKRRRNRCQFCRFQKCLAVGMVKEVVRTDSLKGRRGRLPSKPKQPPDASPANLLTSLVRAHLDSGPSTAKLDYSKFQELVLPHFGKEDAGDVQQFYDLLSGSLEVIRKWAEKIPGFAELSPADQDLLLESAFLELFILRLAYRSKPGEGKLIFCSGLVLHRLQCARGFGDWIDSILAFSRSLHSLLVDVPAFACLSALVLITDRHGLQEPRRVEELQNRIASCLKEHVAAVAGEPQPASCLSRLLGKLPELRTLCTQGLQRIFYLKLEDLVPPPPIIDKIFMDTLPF

[4] = target: T1, Nuclear receptor subfamily 4immunitygroup A member 1; assay: Agonist activity at nuclear orphan receptor Nur77 expressed in human BGC823 cells co-transfected with fused GAL4-Nur77 assessed as transactivation after 12 hrs by luciferase reporter gene assay; assay type: functional, cell-based, BGC-823
[5] = target: Nuclear receptor subfamily 4 group A member 1 (Mus musculus) (UniProt P12813); assay: Agonist activity at Nur77 in wild-type mouse assessed as transcriptional activation of luciferase reporter gene relative to control; assay type: functional
Outline: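 Nur77, NurRE-luciferase reporter and β-galactosidase combined with in vivo transfection reagent and injected into tail vein of wild-type or Nr4a1-/- C57BL/6 mice (n = 5/group); 5 h later DMSO (50 μl) or Csn-B 50 mg kg-1 ip; liver lysate luciferase read 24 h post-injection; means ± s.e.m.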

[6] = target: Nuclear receptor subfamily 4 group A member 1 (Mus musculus) (UniProt P12813); assay: Agonist activity at Nur77 in wild-type mouse C57BL/6 assessed as fructose-1,6-bisphosphatase mRNA at 50 mg/kg, ip within 30 mins by real-time PCR analysis relative to control; assay type: functional, organism-based; design: dose 50 mg/kg
[7] = system: Staphylococcus aureus; assay: Antimicrobial activity against Staphylococcus aureus; assay type: functional, organism-based
[8] = target: T1, Nuclear receptor subfamily 4immunitygroup A member 1; assay: Binding affinity to nuclear orphan receptor Nur77-ligand binding domain at 5 Um by fluorescence quenching analysis
[9] = system: Saccharomyces cerevisiae; assay: Antimicrobial activity against Saccharomyces cerevisiae; assay type: functional, organism-based
[10] = target: T1, Nuclear receptor subfamily 4immunitygroup A member 1; assay: Agonist activity at nuclear orphan receptor Nur77 expressed in human BGC823 cells co-transfected with fused GAL4-LBD assessed as transactivation after 12 hrs by luciferase reporter gene assay; assay type: functional, cell-based, BGC-823
[11] = system: BGC-823; assay: Antitumor activity against human BGC823 cells expressing Nur77-WT xenografted in athymic nude mouse BALB/c assessed as increase in apoptotic cells by TUNEL assay
[12] = target: T1, Nuclear receptor subfamily 4immunitygroup A member 1; assay: Agonist activity at Nur77 expressed in human gastric cancer BGC823 assessed as transactivation in presence of siRNA against Nur77; assay type: functional; conditions: Stomach
[13] = system: BGC-823; assay: Induction of mitochondrial translocation of Nur77 from nucleus in human BGC823 cells transfected with GFP-Nur77 at 5 ug/ml after 12 hrs using immunostained with anti-Hsp60 by confocal microscopy; assay type: functional, cell-based
Outline: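 BGC-823 cells transfected with GFP-Nur77, treated at 5 μg ml-1 for 12 h, immunostained with anti-Hsp60 and Texas Red secondary antibody, and imaged by confocal microscopy for mitochondrial localization.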

[14] = organism: Mus musculus; assay: Reduction in blood glucose level in insulin treated mouse C57BL/6 within 30 mins; assay type: functional
Outline: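 C57BL/6 mice fasted 5 h with water, then injected intraperitoneally with insulin (0.5 U kg-1), alone or with compound at 50 mg kg-1. Tail-vein blood glucose was read by glucometer at 15–300 min after treatment. Means ± s.e.m.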

[15] = target: T1, Nuclear receptor subfamily 4immunitygroup A member 1; assay: Binding affinity to nuclear orphan receptor Nur77 assessed as conformational change in receptor by CD spectroscopic
[16] = target: Nuclear receptor subfamily 4 group A member 1 (Mus musculus) (UniProt P12813); assay: Agonist activity at Nur77 in insulin treated mouse C57BL/6 assessed as glucose-6-phosphatase mRNA after 60 mins by real-time PCR relative to control; assay type: functional
[17] = target: T1, Nuclear receptor subfamily 4immunitygroup A member 1; assay: Agonist activity at nuclear orphan receptor Nur77 expressed in human BGC823 cells co-transfected with pLuc-3500 containing Nr4a1 promoter assessed as transcriptional activity; assay type: functional, cell-based; conditions: BGC-823
[18] = system: BGC-823; assay: Induction of Nur77 mediated apoptosis in human BGC823 cells assessed as cytochrome C release from mitochondria at 5 uM after 24 hrs by Western blotting analysis; assay type: functional, cell-based
[19] = target: T1, Nuclear receptor subfamily 4immunitygroup A member 1; assay: Agonist activity at nuclear orphan receptor Nur77 expressed in human BGC823 cells co-transfected with fused GAL4-Y453A assessed as transactivation after 12 hrs by luciferase reporter gene assay; assay type: functional, cell-based; conditions: BGC-823
[20] = system: NIH3T3; assay: Antiproliferative activity against mouse NIH/3T3 cells assessed as number of viable cells after 72 hrs by MTT assay; assay type: functional, cell-based
[21] = Antiproliferative activity against human H1299 cells assessed as number of viable cells after 72 hrs by MTT assay; assay type: functional, NCI-H1299
[22] = target: Nuclear receptor subfamily 4 group A member 1 (Mus musculus) (UniProt P12813); assay: Agonist activity at Nur77 in Nr4a1 deficient mouse transfected withGAL4-Y453A assessed as transcriptional activation of luciferase reporter gene; assay type: functional
Outline: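 Nr4a1-/- mice (n = 5/group) given tail-vein GAL4-Nur77 or GAL4-Y453A with GAL4-luciferase reporter and β-galactosidase in in vivo transfection reagent; 5 h later DMSO or Csn-B 50 mg kg-1 ip; liver luciferase measured at 24 h.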

[23] = target: T1, Nuclear receptor subfamily 4immunitygroup A member 1; assay: Induction of SRC1-enhanced Nur77 transactivational activity in human BGC823 cells after 12 hrs by luciferase/beta-galactosidase reporter assay; assay type: cell-based; conditions: BGC-823
Outline: (§1)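 BGC-823 cells cotransfected with or without SRC-1, SRC-2 or SRC-3, plus NurRE-luciferase reporter and β-galactosidase, then treated for 12 h at a range of concentrations. Fold induction is each luciferase activity relative to non-SRC transfection at the same concentration.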

[24] = target: Nuclear receptor subfamily 4 group A member 1 (Mus musculus) (UniProt P12813); assay: Agonist activity at Nur77 in wild-type mouse C57BL/6 assessed as pyruvate kinase mRNA at 50 mg/kg, ip after 300 mins by real-time PCR analysis; assay type: functional, organism-based; design: dose 50 mg/kg
[25] = target: Nuclear receptor subfamily 4 group A member 1 (Mus musculus) (UniProt P12813); assay: Agonist activity at Nur77 in wild-type mouse C57BL/6 assessed as pyruvate kinase mRNA at 50 mg/kg, ip within 30 mins by real-time PCR analysis; assay type: functional, organism-based; design: dose 50 mg/kg
[26] = system: BGC-823; assay: Antitumor activity against human BGC823 cells expressing Nur77-WT xenografted in athymic nude mouse BALB/c assessed as tumor weight 13 mg/kg, ip twice a week after 4 weeks; assay type: functional, organism-based; design: dose 13 mg/kg
Outline: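 BALB/c athymic nude mice (~16 g, 4 weeks old, 28 °C, sterile housing) inoculated subcutaneously with 0.05 ml BGC-823 cell suspension (wild-type, si-Nur77 or si-Ctrl sublines; 2.5×10^10 l-1), n = 6; after 1 week, Csn-B 13 mg kg-1 ip twice weekly or DMSO; tumors weighed at 4 weeks; means ± s.d., two-tailed t-test.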

[27] = target: T1, Nuclear receptor subfamily 4immunitygroup A member 1; assay: Agonist activity at nuclear orphan receptor Nur77 expressed in human BGC823 cells co-transfected with fused GAL4-DBD assessed as transactivation after 12 hrs by luciferase reporter gene assay; assay type: functional, cell-based; conditions: BGC-823
[28] = target: Nuclear receptor subfamily 4 group A member 1 (Mus musculus) (UniProt P12813); assay: Agonist activity at Nur77 in wild-type mouse C57BL/6 assessed as phosphofructokinase mRNA at 50 mg/kg, ip after 300 mins by real-time PCR analysis; assay type: functional, organism-based; design: dose 50 mg/kg
[29] = system: BGC-823; assay: Induction of SRC3 recruitment to NurRE in human BGC823 cells after 12 hrs by luciferase/beta-galactosidase reporter assay; assay type: functional, cell-based; outline: as §1
[30] = target: T1, Nuclear receptor subfamily 4immunitygroup A member 1; assay: Binding affinity to NuR77-LBD receptor expressed in human BGC823 cells; assay type: cell-based, BGC-823
[31] = target: T1, Nuclear receptor subfamily 4immunitygroup A member 1; assay: Binding affinity to nuclear orphan receptor Nur77 by sedimentation equilibrium assay

In the case of CCCCCCCC(=O)c1c(O)cc(O)cc1CC(=O)OCC [CYTOSPORONE B], the Activity [1] is reported as “inactive”, the Activity [2] is reported as “inactive” and the Activity [3] is reported as “inactive”. The EC50 [4] was 0.278 nM, the fold change (FC) [5] was 5 and the fold change (FC) [6] was 3. For the same molecule, the IC50 [7] was 12.5 µg/mL (≈ 38.8 µM), the Activity [8] was “Active” and the IC50 [9] was 1.56 µg/mL (≈ 4.84 µM). For the same molecule, the EC50 [10] was 0.115 nM, the Activity [11] was “Active” and the Activity [12] was “inactive”. The Activity [13] was “Active”, the “fold change (FC)” value [14] was 3 and the Activity [15] was “Active”. The fold change (FC) [16] was 6.23, the Activity [17] was “Active” and the Activity [18] was “Active”. For the same molecule, the Activity [19] was “inactive”, the inhibition [20] was “Active” and the “inhibition (INH)” value [21] was “>=40%”. For the same molecule, the Activity [22] was “inactive”, the Activity [23] was “Dose-dependent effect” and the Activity [24] was “inactive”. The Activity [25] was “inactive”, the Activity [26] was “Active” and the Activity [27] was “inactive”. For the same molecule, the Activity [28] was “inactive”, the Activity [29] was “inactive” and the Kd [30] was 1510 nM. For the same molecule, the Activity [31] was “Active”.
